Assay outcomes as filed in PubChem BioAssay.
Hits are enriched below; roughly 2.9% of the tested compounds scored in any of these assays.
HTRA1 inh: HTRA1 (human) protease inhibition; recombinant HTRA1, FP-rhodamine activity-based probe, fluorescence polarization; AID 504803; 340,000 tested, 0.5% active; inhibition, % at 5.96 µM; Q92743; in the data active means inhibition above about 36%;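 further: 0% = enzyme with DMSO and 100% = wells lacking enzyme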
PRMT1 FP inh: inhibitors of human PRMT1 | Q99873 | recombinant PRMT1, activity-based probe fluorescence polarization | inhibition, % at 2.79 µM | 370,000 tested, 1.3% active;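 active means inhibition above about 21% made by adding two undisclosed values, limit read from the data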
SIAE inh: human SIAE inhibition, primary screen. Q9HAT2. SIAE FP-Rh probe binding, fluorescence polarization. inhibition, % at 9.66 µM. 370,000 tested, 0.69% active. AID 1053197;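 active means inhibition above a cutoff: mean of compounds within the control limits plus 3 SD of those, cut at about 17% in these data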;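 further: 0% = plate median of compound wells and 100% = probe without SIAE protein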
Target sequence (Q9HAT2 whole entry, looked up): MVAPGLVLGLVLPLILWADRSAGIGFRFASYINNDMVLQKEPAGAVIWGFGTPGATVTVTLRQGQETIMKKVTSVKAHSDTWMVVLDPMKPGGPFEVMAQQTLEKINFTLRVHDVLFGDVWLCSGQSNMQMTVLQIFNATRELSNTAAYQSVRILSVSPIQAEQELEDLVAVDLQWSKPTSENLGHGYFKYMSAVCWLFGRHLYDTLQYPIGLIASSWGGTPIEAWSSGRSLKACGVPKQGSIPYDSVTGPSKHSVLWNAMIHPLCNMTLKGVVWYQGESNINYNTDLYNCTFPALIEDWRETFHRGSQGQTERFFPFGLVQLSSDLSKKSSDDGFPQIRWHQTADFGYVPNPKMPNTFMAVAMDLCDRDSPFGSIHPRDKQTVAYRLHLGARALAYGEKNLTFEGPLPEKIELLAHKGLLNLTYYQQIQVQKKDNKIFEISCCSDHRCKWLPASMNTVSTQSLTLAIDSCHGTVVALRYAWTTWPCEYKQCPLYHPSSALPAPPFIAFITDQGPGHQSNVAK
TCR-CD3 inh: blocks the human TCR-CD3 interaction. inhibition, % at 9.4 µM. 360,000 tested, 0.37% active. AID 651800. TAMRA-labeled TCR probe fluorescence, biochemical; in the data active means inhibition above about 19%;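 further: recombinant mutant TCR 2C K166C tagged with TAMRA read by polarization; 0% = receptor in buffer alone and 100% = receptor with positive control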
PAD4 inh: blocks human protein arginine deiminase 4. inhibition, % at 6.36 µM. 330,000 tested, 0.41% active. recombinant PAD4, RCA probe fluorescence polarization. Q9UM07;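 active means percent inhibition above a cutoff equal to the mean of all tested compounds plus 3 SD, cut at about 15% in these data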;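 further: 0% = PAD4 with RCA probe and DMSO and 100% = probe without PAD4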
mABHD4 FP: inhibitors of mouse ABHD4. Q8VD66. purified mABHD4, FP-Rh probe fluorescence polarization. inhibition, % at 8.92 µM. 370,000 tested, 0.54% active;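 active means inhibition exceeding the mean over every tested compound plus 3 SD, cut at about 30% in these data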;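 further: 0% = plate median of compound wells and 100% = S159A mutant with DMSO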
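assay system = mABHD4 protein | compound dosing = single nominal dose of 8.92 µM, 0.89% DMSO final | read-out basis = percent inhibition of probe binding, normalized to plate controls | schedule = Enzyme–compound pre-incubation 45 min, then probe 60 min, both 25 °C | detection = fluorescence polarization, excitation 525 nm, emission 598 nm, BODIPY TMR filters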
SIAE inh conf: human SIAE inhibition, confirmation. shares compounds with SIAE inh. SIAE FP-Rh activity-based probe, fluorescence polarization. inhibition, % at 9.66 µM. 2,300 tested, 13% active. AID 1117263;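 active means mean inhibition of the replicates above the hit cutoff set in the primary screen, cut at about 17% in these data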;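 further: 0% = SIAE with DMSO and probe and 100% = probe without SIAE; inhibitors lower polarization as more probe stays unbound to SIAE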
Numbers without * were called inactive; . = no result given.

SMILES | HTRA1 inh | PRMT1 FP inh | SIAE inh | TCR-CD3 inh | PAD4 inh | mABHD4 FP | SIAE inh conf
C[C@@H]1/C=C/CC(=O)N2[C@H](CC(=O)N[C@@H]1c1ccccc1)C[C@@H](C)[C@H]2c1ccccc1 | . | 8 | 5 | . | . | -2 | .
Fc1ccc2nc(Nc3nc4cc5c(cc4s3)OCCO5)sc2c1 | -15 | -1 | 32* | -8 | -4 | 12 | 6
C=CCN1[C@H](CC(C)C)COc2cc(N3CCCC3)ccc2S1(=O)=O | . | 0 | -1 | . | . | 0 | .
Clc1ccccc1Cn1ccc2ccc(-c3ccc4ccn(Cc5ccccc5Cl)c4c3)cc21 | . | 5 | -2 | . | . | 0 | .
CN[C@H]1C[C@H]2c3[nH]c4c(-c5ccc6c(c5)OCO6)cccc4c3CCN2C(=O)[C@H]1[C@H](C)O | . | 0 | 1 | 1 | . | 15 | .
N=C(N)CCCOc1ccccc1-c1ccccc1 | -3 | -2 | 20* | 3 | 4 | 5 | -2
Fc1ccc(-c2csc(NC(=S)Nc3ccccc3)n2)cc1 | -14 | -7 | 17* | 1 | -1 | -1 | 0
CCOc1ccc(N(CC(=O)Nc2c(C)n(C)n(-c3ccccc3)c2=O)S(=O)(=O)c2ccc3c(c2)N(C(=O)C2CCC2)CC3)cc1 | . | -4 | -4 | . | . | 0 | .
O=C(N/N=C/c1cn(-c2ccccc2)nc1-c1ccccc1)c1ccco1 | -44 | 0 | 21* | -2 | 2 | -14 | 3
COCCNC(=O)C(c1ccc(O)cc1)N(Cc1ccccc1)C(=O)CCC(=O)Nc1ccccn1 (centres undefined) | -3 | -3 | 20* | 6 | -8 | 4 | -3
CCC(CO)Oc1cc(NCc2ccc(Cl)cc2Cl)c2ncn(C(C)C)c2c1 (centres undefined) | 9 | -2 | 19* | -1 | 2 | 28 | 8
CCc1c(O)nc(SCC(=O)Nc2ccc(C)cc2)n(C2CCCCC2)c1=O | -9 | 10 | 9 | 1 | -2 | -18 | .
Cc1[nH]c2ccccc2c1/C=N/NC(=S)NC(C)C | 17 | 1 | 20* | -2 | -1 | 10 | 14
COc1cc(CNc2ccc(N3CCCC3)cc2)ccc1OCc1ccccc1 | 28 | 5 | 10 | 0 | -15 | 24 | .
Cc1cc(N2CCN(CC(C)(C)O)C[C@H]2C)ccc1N1CCN(Cc2ccccc2)[C@@H](C)C1 | . | -2 | 2 | 0 | . | -2 | .
Fc1ccccc1/C=N/Nc1ncnc2ccccc12 | 13 | 2 | -9 | 6 | -2 | 6 | .
NC(Cc1ccc(C(F)(F)F)cc1)c1csc(NC(=O)Nc2ccccc2Cl)n1 (centres undefined) | . | -4 | 20* | 1 | . | 2 | 21*
CCCCN(C(=O)c1cc(-c2ccc(F)cc2)nc2ccccc12)c1c(N)n(CCCC)c(=O)[nH]c1=O | -19 | 4 | -4 | -5 | . | 3 | .
Cc1ccc2nc(N(CCCN(C)C)C(=O)c3ccc(S(=O)(=O)N4CCc5ccccc5C4)cc3)sc2c1 | -15 | -1 | 0 | 6 | -2 | 14 | .
CCN(C(C)=O)c1cnc(C=NNC(N)=S)c2ccccc12 | -6 | 2 | -2 | 5 | . | 7 | .
O=C(CC[C@H]1O[C@@H](n2cnc3c(NC(=O)c4ccccc4)ncnc32)[C@H](O)[C@@H]1O)NCC1CCN(Cc2ccccc2)CC1 | . | 8 | 34* | 2 | . | 8 | 27*
O=C(O)c1ccc(-c2cccc(Cl)c2)o1 | -4 | -1 | 18* | 2 | 4 | -5 | 7
CCCCN(C)C(=O)CSc1nnc(-c2cc(OC)c(OC)c(OC)c2)o1 | . | -1 | -3 | . | . | -4 | .
COC(=O)C1=C(C)N(C)C(=NCc2cccc(C(F)(F)F)c2)NC1c1ccc(C(F)(F)F)cc1 (centres undefined) | . | -1 | -2 | 5 | . | 19 | .
CCCCCCCCC(c1nc2ccccc2[nH]1)N1CCN=C1c1cc2ccccc2[nH]1 (centres undefined) | . | -3 | 22* | 6 | . | 26 | 28*
CCN1CCN(c2ccc(S(=O)(=O)N3CCCCC3)cc2NC(=O)c2cccc(OC(F)F)c2)CC1 | -17 | -1 | 20* | -4 | 1 | 5 | 7
CCOc1ccc2nc(NC(=O)Nc3ccccc3)sc2c1 | 1 | -2 | 4 | 0 | -6 | -5 | .
O=C(CN1CCN(c2ccc(O)cc2)CC1)Nc1cc(S(=O)(=O)N2CCCCC2)ccc1Cl | 4 | 10 | 21* | 1 | -7 | 17 | 2
c1ccc(OCc2ccc(CCCN3CCOCC3)cc2)cc1 | 0 | -2 | 18* | 5 | -3 | 3 | -1
COc1cc(NC(=O)c2ccccc2)c(C)cc1NC(=O)CSc1nnc(-c2ccccc2F)n1-c1ccc(C)cc1 | . | -7 | -1 | . | . | -9 | .
